A3G deaminase: APOBEC3G DNA deaminase inhibitors, primary screen, biochemical, fluorescence, single-stranded DNA substrate, uHTS; recombinant A3G, ssDNA deamination FAM/TAMRA fluorescence; inhibition, % at 20 µM; actives 0.28% (n = 330,000);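 active means inhibition of at least 40% at 20 µM, with no more than 30% in the related APOBEC3A deaminase screen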;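 further: plate controls were DMSO wells with A3G for no effect and wells lacking A3G enzyme for full effect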
core dimer inh: inhibitors of HCV core protein dimerization, primary screen, biochemical, TR-FRET, high-throughput; TR-FRET GST/Flag-core106 dimerization, 1536-well; inhibition, % at 5 µM; actives 0.33% (n = 300,000); AID 1899, 2009;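 active means inhibition above the mean of all tested compounds plus 3 SD, set per screening campaign, cut at about 45% in these data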
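System: GST/Flag-tagged HCV core106 proteins. Incubation: compound-protein-antibody incubation 4 h at 22.5 °C. Technique: HTRF with 340 nm excitation, 617/671 nm emission. Medium: KF-containing HEPES buffer, pH 7.45, DTT, CHAPS, BSA. Read-out: inhibition (%) from 671 over 617 nm ratio. Also added: Eu(K)-anti-GST 90 ng/mL plus XL665-anti-Flag 1 µg/mL.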
PRMT1 inh: PRMT1 methyltransferase inhibitors, primary screen, biochemical, fluorescence polarization; Protein arginine N-methyltransferase 1 (Homo sapiens), Q99873; recombinant PRMT1, activity-based probe fluorescence polarization; inhibition, % at 2.79 µM; actives 1.3% (n = 370,000); AID 652257, 2013;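 active means inhibition above about 21% made by adding two undisclosed values, limit read from the data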
Target sequence (Q99873 whole entry, looked up): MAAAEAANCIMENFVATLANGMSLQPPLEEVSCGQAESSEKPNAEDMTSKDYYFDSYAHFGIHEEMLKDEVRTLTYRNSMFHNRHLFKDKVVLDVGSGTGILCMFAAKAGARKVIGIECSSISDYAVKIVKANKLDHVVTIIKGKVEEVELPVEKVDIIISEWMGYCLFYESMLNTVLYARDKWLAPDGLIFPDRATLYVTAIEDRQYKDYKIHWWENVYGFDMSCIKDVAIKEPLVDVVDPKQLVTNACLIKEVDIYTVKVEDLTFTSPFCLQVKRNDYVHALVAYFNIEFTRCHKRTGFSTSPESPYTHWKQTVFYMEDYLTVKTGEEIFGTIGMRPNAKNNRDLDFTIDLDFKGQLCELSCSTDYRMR
APOBEC3A inh: APOBEC3A ssDNA deaminase inhibitors, primary screen, selectivity assay for APOBEC3G inhibitor project, biochemical, FAM/TAMRA oligo cleavage fluorescence | DNA dC->dU-editing enzyme APOBEC-3A (Homo sapiens), P31941 | recombinant A3A, FAM/TAMRA ssDNA deamination fluorescence | inhibition, % at 20 µM | actives 0.41% (n = 330,000);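 active means at least 40% inhibition at 20 µM here, with at most 30% in a related deaminase screen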;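 further: plate controls were A3A with DMSO for no effect and wells lacking A3A enzyme for full effect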
Target sequence (P31941 whole entry, looked up): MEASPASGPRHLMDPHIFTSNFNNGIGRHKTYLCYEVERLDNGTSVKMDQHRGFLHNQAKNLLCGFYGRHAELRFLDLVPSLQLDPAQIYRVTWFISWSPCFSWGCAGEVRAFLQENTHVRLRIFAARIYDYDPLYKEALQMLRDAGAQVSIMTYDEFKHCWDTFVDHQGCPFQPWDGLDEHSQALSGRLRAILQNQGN
NS3 helicase inh: inhibitors of HCV NS3 helicase, primary screen, biochemical, Cy5 molecular beacon fluorescence. Hepatitis C virus NS3 helicase. NS3 helicase DNA unwinding. inhibition, % at 10.9 µM. actives 0.56% (n = 290,000). AID 1800, 2009;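 active means inhibition above the mean of all tested compounds plus 3 SD, set per campaign, cut at about 35% in these data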;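 further: 0% = DMSO wells and 100% = thioflavine S control wells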
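Material: hepatitis C virus NS3 helicase domain fragment enzyme; measured by: Cy5 fluorescence, 0 and 60 min reads; control set: DMSO and thioflavine S; incubation: 60 min unwinding reaction at 25 °C after ATP addition; read-out basis: % inhibition from 60/0 min fluorescence ratio, DMSO 0%, thioflavine S 100%; repeats: singlicate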
ABHD5-PLIN5 inh: ABHD5-PLIN5 interaction inhibitors, primary screen, cell lysate, split luciferase complementation, luminescence; Perilipin-5 (Homo sapiens) + 1-acylglycerol-3-phosphate O-acyltransferase ABHD5 (Homo …; Split G. princeps luciferase complementation, 4 h; inhibition, % at 4 µM; actives 0.78% (n = 360,000);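 active means inhibition above the mean inhibition across every tested compound plus 3 SD, cut at about 22% in these data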;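 further: 0% = DMSO only wells and the 100% control is not disclosed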
APOBEC3G confirm: APOBEC3G deaminase inhibitor retest, confirmation, biochemical, fluorescence, single-stranded DNA substrate, single concentration. shares compounds with A3G deaminase. recombinant A3G ssDNA deaminase, UDG/FAM-TAMRA fluorescence. inhibition, % at 20 µM. actives 72% (n = 890). AID 493152, 2011;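 active means inhibition reaching a set limit in any replicate at 20 µM, the limit being 80% of the first screen's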
UDG A3G counter: E. coli UDG inhibitors, confirmation, counter-screen for APOBEC3G inhibitor project, biochemical, single concentration, fluorescence, FAM/TAMRA oligo; shares compounds with A3G deaminase; UDG counterscreen; inhibition, % at 20 µM; 710 tested, under 10 active;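 active means compounds giving 40% or more inhibition at 20 µM in any one of the three replicates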;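 further: plate controls were DMSO wells with UDG and oligo for no effect and DMSO wells lacking both for full effect; inhibitors lower the FAM signal released by uracil excision and alkaline cleavage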
An asterisk follows results filed as active; · = no result given. In the library only some 2.9% were active in any assay of this set; here they are far more common.

SMILES	A3G deaminase	core dimer inh	PRMT1 inh	APOBEC3A inh	NS3 helicase inh	ABHD5-PLIN5 inh	APOBEC3G confirm	UDG A3G counter
Nn1c(SCC(=O)Nc2cccnc2Cl)nnc1-c1ccccc1	46*	·	·	1	·	0	63*	-2
Nc1c(C(=O)N2CCCCC2)sc(=S)n1-c1ccccc1	56*	5	5	1	2	-6	27	·
COc1ccc(Br)cc1/C=N/NC(=O)c1ccco1	-5	1	-1	0	3	3	·	·
CC1CC(C)CN(CC(O)COCc2ccccc2F)C1 (centres undefined)	-4	4	-1	0	15	-10	·	·
CC(=O)N1c2ccccc2Sc2ccccc21	-6	·	1	-4	-15	8	·	·
Cc1ccc(C)c(-n2c(N)c(C(N)=O)sc2=S)c1	0	7	0	1	-9	0	·	·
COc1ccc(-n2c(SCC(=O)C(C)(C)C)nc3c(sc(=S)n3-c3ccccc3)c2=O)c(OC)c1	40*	15	0	1	8	0	50*	-2
O=C(Nc1ccc(F)c(Cl)c1)c1csc(COCCO)n1	·	·	-1	·	·	2	·	·
COC(=O)c1ccc(CC(=O)c2ccc(O)cc2O)o1	0	2	·	-10	13	2	·	·
COc1cc(C2Nn3c(nnc3-c3ccccc3OC)S2)ccc1O (centres undefined)	45*	-2	6	-1	2	-3	82*	-2
Cc1ccc(-n2c(N)c(C(N)=O)sc2=S)c(C)c1	45*	-3	4	1	-4	-11	14	·
O=C(Nc1cc(S(=O)(=O)N2CCOCC2)ccc1N1CCCC1)c1ccc2c(c1)S(=O)(=O)c1ccccc1C2=O	64*	27	21	6	-10	1	74*	·
O=C(Cn1sc2ccccc2c1=O)NC12CC3CC(CC(C3)C1)C2	78*	-9	·	0	2	59*	78*	1
CCOC(=O)c1c(NC(=O)C2CCCO2)sc(C(=O)OC(C)(C)C)c1C (centres undefined)	47*	6	8	4	5	-3	33*	3
Cc1ccc(-c2n[nH]c3c2C(c2ccccc2)N(c2ccc(C(=O)O)cc2)C3=O)cc1 (centres undefined)	74*	8	8	-8	7	1	3	3
Cc1cccc(-n2c(O)c(C=Nc3ccc(O)cc3)c3ccccc3c2=O)n1	-5	-12	4	-2	1	-1	·	·
CC(C)(C)S(=O)(=O)Cc1nc(-c2ccc(Cl)c(Cl)c2)cs1	67*	-1	-1	7	-9	9	-1	·
CCOc1ccccc1N(CC(=O)NCCc1ccccc1)C(=O)CCC(=O)Nc1ccccn1	-5	-3	-4	0	-2	0	·	·
Cc1cc(C)n(Cc2ccc(C(=O)O)cc2)n1	-6	-3	0	1	-2	-1	·	·
O=[N+]([O-])c1ccccc1/C=N/n1c(-c2cccnc2)n[nH]c1=S	69*	7	1	-4	7	6	80*	-1
CCN(CC)CCCN1C(=O)C2=C(C1=O)C1N(C)c3ccccc3[C@@]13C[C@@H](CO)N(C(=O)CCC(=O)OC)C3=N2 (some centres undefined)	·	·	-2	·	·	·	·	·
S=c1[nH]nc(-c2cccnc2)n1/N=C/C=C/c1ccccc1	42*	22	4	-5	-1	4	75*	-2
CCc1nnc(NC(=O)CCC(=O)N2CCC(Cc3ccccc3)CC2)s1	-1	-9	-1	-1	1	3	·	·
CC(=O)c1c(COC(=O)c2ccc(C)cc2)nc2ccccc2[n+]1[O-]	-9	3	-2	-3	-18	3	·	·
CCC(=O)c1ccc(OCc2cn(CC(=O)c3ccc(O)cc3)nn2)cc1	·	·	-2	·	·	14	·	·
SMILES	A3G deaminase	core dimer inh	PRMT1 inh	APOBEC3A inh	NS3 helicase inh	ABHD5-PLIN5 inh	APOBEC3G confirm	UDG A3G counter
CCN(Cc1nc2cc(Cl)ccc2c(=O)[nH]1)C(=O)CN1C(=O)NC2(CCCCC2C)C1=O (centres undefined)	-13	·	-2	4	·	-6	·	·
CC(=O)c1sc(NC(=O)c2ccc(Cl)cc2)nc1C	-1	17	8	0	0	2	·	·
COc1ccccc1-c1nn2c(C3COc4ccccc4O3)nnc2s1 (centres undefined)	51*	7	7	-2	-4	-2	3	4
CN1CCN(c2ncnc3c2ncn3[C@H]2CN(Cc3ccc(-c4ccccc4)cc3)C[C@@H](CO)O2)CC1	·	·	6	·	·	8	·	·
O=C(CCN1C(=O)/C(=C\C=C\c2ccccc2)SC1=S)Nc1cccc(C(=O)O)c1	-2	27	2	-3	-9	5	·	·
COc1ccc(OC)c(C2CC(=O)N3CN(c4ccccc4)CSC3=C2C#N)c1 (centres undefined)	46*	25	7	2	18	-12	56*	-4
O=c1c(O)c(-c2cc(O)c(O)c(O)c2)oc2cc(O)cc(O)c12	41*	-68	54*	21	·	21	73*	2
S=c1[nH]nc(-c2cccnc2)n1/N=C/c1cccs1	41*	-3	2	-10	2	-9	81*	-5
CCn1c(-c2cccc(Br)c2)n[nH]c1=S	47*	-5	0	1	-5	5	63*	3
C[C@@H]1CN([C@H](C)CO)C(=O)c2cc(Br)cnc2O[C@@H]1CN(C)C(=O)Nc1ccccc1	·	·	5	·	·	6	·	·
Fc1cccc(Cl)c1/C=N/n1c(-c2cccnc2)n[nH]c1=S	46*	1	1	-3	5	0	76*	-5
CCc1ccc2c(c1)NC(=O)C2(C)Cc1ccc(C(F)(F)F)nc1 (centres undefined)	·	·	2	·	·	3	·	·
COc1ccc(S(=O)(=O)NC(=O)C2(C)CCN2C(=O)Cc2ccccc2Cl)cc1 (centres undefined)	·	·	-3	·	·	-1	·	·
COc1ccc(NC(=O)c2ccc3c(c2)NC(=O)CS3)cc1S(=O)(=O)Nc1ccc(Br)cc1	55*	5	3	3	-22	7	30*	-3
